From ChEMBL document CHEMBL4251661, “Capsicodendrin from Cinnamosma fragrans Exhibits Antiproliferative and Cytotoxic Activity in Human Leukemia Cells: Modulation by Glutathione” (J Nat Prod, 2018)
Activity calls are given as the source filed them. No cut-off for these calls is given here.

Legend:
HL-60 [1] = test: Growth inhibition of human HL60 cells after 72 hrs in presence of GSH synthesis inhibitor buthionine sulfoximine by Beckman coulter counting method; type: functional, cell-based; conditions: HL-60, 72 h
How it was run: (§1)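 HL-60 cells in complete RPMI, preincubated 40 h with or without BSO 50 μM, then seeded at 100 000 cells/mL. Treated with CPCD (0.1, 0.2, 0.5 μM) or DMSO (1%) for 72 h at 37 °C, 5% CO2. Cells counted on a Coulter counter; IC50 taken from growth curves. Mean ± SEM of 3–4 separate-day experiments.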

K562 [2] = test: Growth inhibition of human K562 cells after 72 hrs in presence of GSH synthesis inhibitor buthionine sulfoximine by Beckman coulter counting method; type: functional, cell-based; conditions: K562, 72 h
How it was run: (§2)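 K562 cells in DMEM + 10% FBS, preincubated 40 h with or without BSO 50 μM, then seeded at 100 000 cells/mL. Exposed to CPCD or DMSO at 37 °C, 5% CO2; growth assessed after 48 h per figure legend (72 h per methods). Cell number read on a Coulter counter; IC50 calculated from growth curves. Mean ± SEM of 3–4 separate-day runs.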

HL-60 [3] = test: Cytotoxicity against human HL60 cells assessed as cell death at 0.2 to 0.5 uM after 48 hrs in presence of GSH synthesis inhibitor buthionine sulfoximine by trypan blue dye exclusion method; type: functional, cell-based
How it was run: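 HL-60 cells (RPMI-1640 + 15% FBS, 37 °C, 5% CO2) seeded at 100 000 cells/mL. For line 1, cells were first held 40 h ± BSO 50 μM. They were then exposed to CPCD 0.1–0.5 μM or DMSO for 48 h or 48 and 72 h. Cells were mixed 1:1 with trypan blue and % blue-positive cells counted on a hemocytometer. Mean ± SEM of 3–9 separate-day runs.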

HL-60 [4] = test: Induction of DNA damage in human HL60 cells assessed as increase in DNA strand breaks at 2 to 5 uM after 1 hr in presence of GSH synthesis inhibitor buthionine sulfoximine by SYBR green dye based comet assay; type: functional, cell-based
How it was run: (§3)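 HL-60 cells (100 000 cells/mL), ±BSO 50 μM for 40 h, moved into HEPES/glucose/salt buffer pH 7.4. Treated 1 h at 37 °C with CPCD 0.5–5 μM or 0.2% DMSO. Cells embedded in low-melt agarose, lysed, held at pH 13, then electrophoresed 30 min at 21 V/cm. SYBR Gold staining; Olive tail moment scored from ≥100 cells. Mean ± SEM of 5 runs.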

HL-60 [5] = test: Induction of apoptosis in human HL60 cells assessed as change in morphology at 0.2 to 0.5 uM after 48 hrs in presence of GSH synthesis inhibitor buthionine sulfoximine by […]; type: functional, cell-based
How it was run: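 HL-60 cells seeded at 100 000 cells/mL; for line 11, first held 40 h ± BSO 50 μM. Exposed to CPCD 0.1–0.5 μM or 0.1% DMSO for 48 h or 48 and 72 h. Washed pellets stained 20 min in the dark at room temperature with Hoechst 33342 (0.013 mg/mL). Fluorescence microscopy; 100–200 cells scored for apoptotic nuclear morphology.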

HL-60 [6] = test: Induction of DNA damage in human HL60 cells assessed as increase in DNA strand breaks at 0.5 to 5 uM after 1 hr by SYBR green dye based comet assay; type: functional, cell-based; how it was run: as §3
HL-60 [7] = test: Growth inhibition of human HL60 cells at 0.2 to 0.5 uM after 48 hrs in presence of GSH synthesis inhibitor buthionine sulfoximine by Beckman coulter counting method; type: functional, cell-based
[8] = Displacement of ThioGlo4 from glutathione measured after 8 hrs by fluorescence assay; conditions: read-out: Kd(app)
How it was run: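 GSH (5 μM) incubated with CPCD 0.5–100 μM in 1× PBS for 8 h at 37 °C. ThioGlo IV (10 μM) added to diluted aliquots; unreacted GSH quantified by fluorescence, excitation 400 nm, emission 465 nm.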

HL-60 [9] = test: Induction of reactive oxygen species generation in human HL60 cells at 1 to 5 uM measured at 2 mins interval for 1 hr by DCFH-DA staining-based fluorescence assay; type: functional, cell-based
How it was run: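 HL-60 cells (1 × 10^6/mL) loaded with DCFH-DA 2 μM in HEPES buffer for 30 min at 37 °C, washed, then treated with vehicle, CPCD 1–5 μM or H2O2 25 μM. Fluorescence read every 2 min up to 1 h, in triplicate wells. Rate expressed as fluorescence units per min.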

HL-60 [10] = test: Growth inhibition of human HL60 cells after 72 hrs by Beckman coulter counting method; type: functional, cell-based; conditions: HL-60, 72 h; how it was run: as §1
K562 [11] = test: Growth inhibition of human K562 cells after 72 hrs by Beckman coulter counting method; type: functional, cell-based; conditions: K562, 72 h; how it was run: as §2
[12] = Drug level in DMSO-d6 treated with capsicodendrin at 2 mg measured after 1 hr by 1H-NMR spectra analysis; type: physicochemical

Drug metabolism [12] | SMILES | IC50 (HL-60 [1]) [µM] | IC50 (K562 [2]) [µM] | Activity (HL-60 [3]) | Activity (HL-60 [4]) | Activity (HL-60 [5]) | Activity (HL-60 [6]) | growth inhibition (GI) (HL-60 [7]) | Kd [8] [µM] | Activity (HL-60 [9]) | IC50 (HL-60 [10]) [µM] | IC50 (K562 [11]) [µM]
 | CC(=O)O[C@@H]1C=C([C@H]2O[C@@H]3OC(O)C4=C[C@@H](OC(C)=O)[C@H]5C(C)(C)CCC[C@]5(C)[C@]43O2)[C@](O)(C=O)[C@@]2(C)CCCC(C)(C)[C@H]12 (some centres not stated) | 0.07 to 0.09 | 0.18 to 0.21 | Active | Active | Active | Active | Active | 7.2 | inactive | 0.2 to 0.27 | 0.36 to 0.48
Metabolite_Detected | CC(=O)O[C@@H]1C=C(C=O)[C@](O)(C=O)[C@@]2(C)CCCC(C)(C)[C@H]12 [CINNAMODIAL] |  |  |  |  |  |  |  |  |  |  | 
